For series [1], the target named is Histone deacetylase. The series is described as follows: Inhibition of HDAC in human HeLa cells assessed as deacetylation of substrate by fluorescence plate reader analysis. Format: cell-based. In short, it runs like this: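 Enzyme source: HeLa cell nuclear extract (partially purified HDAC). Extract incubated with an acetylated-lysine substrate in the presence of inhibitor; a developer then releases a fluorophore from the deacetylated substrate, read at ex/em 335/460 nm. IC50 is the concentration giving 50% inhibition of enzymatic activity, from triplicate runs averaged. SAHA and LAQ-xx were positive controls.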

Series [2] can be described thus: Aqueous solubility of the compound at pH 7.4. Format: physicochemical.
For series [3], the system named is HCT-116. The series is described as follows: Cytotoxicity against human HCT116 cells after 5 days by Alamar Blue assay. Format: functional, cell-based. To be noted: HCT-116, 120 h. In short, it runs like this: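 Colon cancer HCT-116 cells were seeded in complete medium, and inhibitors were added after 24 h at 0.1–100 µM in quadruplicate. After 5 days, Alamar Blue was added and plates were incubated a further 4 h. Fluorescence was read at ex 530/em 590 nm. IC50 is the concentration giving 50% inhibition of proliferation.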

Series [4] has as its target T1, Histone deacetylase (Homo sapiens) (UniProt Q13547+O15379+Q9UBN7+Q92769+Q9UQL6+Q8WUI4+Q9BY41+Q96DB2+P56524+Q9UKV0+Q969S8). Briefly: Inhibition of HDAC (unknown origin) at 0.1 uM. Format: protein assay. In short, it runs like this:
(§1)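 HeLa nuclear extract HDAC incubated with an acetylated-lysine substrate and inhibitor. Deacetylated substrate mixed with developer gives a fluorophore, read at ex/em 335/460 nm. Two-point screen at 0.1 and 1.0 µM, expressed as % inhibition. Triplicate determinations, averaged.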

For series [5], the target named is T1, Histone deacetylase (Homo sapiens). The series is described as follows: Inhibition of HDAC (unknown origin) at 1 uM. Format: protein assay. In short, it runs like this:
as §1

The subject of series [6] is HCT-116. Briefly: Antitumor activity against human HCT116 cells xenografted in CD1 mouse assessed as reduction in tumor volume at 50 mg/kg, po. It is filed as functional. More on the design: scale not given: the % may be the effect or the level left. In short, it runs like this:
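Female CD1 nude (nu/nu) athymic mice were dosed orally at 50 and 100 mg/kg for 21 days, n = 4 per group. Vehicle control was 0.5% CMC at 10 mL/kg. Read-out was tumor volume inhibition (TVI).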

In brackets after ≈: the same amount, converted by molar mass.

What is called IC50 is the concentration at which inhibition is half-maximal. The solubility is how much of the substance goes into solution per volume. What is called inhibition is the drop in the measured response relative to a control, in per cent.

With `Cc1cc2sc(C(=O)NO)cc2cc1O`, the half-maximal inhibitory concentration (IC50) in series [1] is 989 nM.
On to `O=C(Cc1ccccn1)Nc1ccc2cc(C(=O)NO)sc2c1`, for which the concentration in solution in series [2] (solubility) came to 4 µg/mL (≈ 12.2 µM). In series [3], this molecule gave an IC50 of 480 nM. The inhibition is 59% in series [4] and 78% in series [5].
In the case of `O=C(NO)c1cc2ccsc2s1`, the IC50 in series [1] was 1080 nM.
Consider `O=C(NO)c1cc2ccc(COc3cccc(F)c3)cc2s1`, for which the inhibition came to 23% in series [4] and 68% in series [5].
`O=C(Cc1ccccn1)Nc1ccc2sc(C(=O)NO)cc2c1` had a solubility in series [2] of 4 µg/mL (≈ 12.2 µM). Besides, the inhibition came to 39% in series [4] and 74% in series [5].
For the molecule `O=C(CCc1ccccc1)Nc1ccc2sc(C(=O)NO)cc2c1`, the solubility in series [2] was 4 µg/mL (≈ 11.8 µM). Besides, the inhibition was found to be 28% in series [4] and 69% in series [5].
`O=C(NO)c1cc2ccc(COc3ccccc3F)cc2s1`: the inhibition is 22% in series [4] and 58% in series [5].
Take `O=C(NO)c1cc2ccc(NCc3ccccc3)cc2s1`: in series [2], the solubility is 4 µg/mL (≈ 13.4 µM). This molecule also returned an IC50 in series [3] of 1300 nM. Further, the inhibition in series [4] was 58%; in series [5], 79%.
In the case of `COc1cccc2sc(C(=O)NO)cc12`, the IC50 in series [1] came to 3790 nM.
Consider `O=C(Cc1ccncc1)Nc1ccc2sc(C(=O)NO)cc2c1`, for which, in series [2], the solubility was determined as 4 µg/mL (≈ 12.2 µM). Further, the midpoint of inhibition in series [3], the IC50, lay at 8600 nM. Moreover, the inhibition turned out to be 49% in series [4] and 78% in series [5].
In turn, `O=C(Cc1cccnc1)Nc1ccc2cc(C(=O)NO)sc2c1` registered a solubility in series [2] of 4 µg/mL (≈ 12.2 µM). In addition, the IC50 in series [3] came to 3000 nM. The values for the inhibition in series [4] and in series [5] were 62% and 83%, respectively.
In series [3], `N[C@@H](C(=O)Nc1ccc2cc(C(=O)NO)sc2c1)c1ccccc1` had an IC50 of 500 nM. Also, the inhibition was found to be 70% in series [4] and 85% in series [5].
Turning to `O=C(NO)c1cc2cccc(Cl)c2s1`, in series [1], the IC50 was 2910 nM.
As to `O=C(Cc1ccccc1)Nc1ccc2cc(C(=O)NO)sc2c1`, the Activity in series [6] is listed as 26%. This molecule also showed a solubility in series [2] of 4 µg/mL (≈ 12.3 µM). The molecule further showed an IC50 in series [3] of 100 nM. The values for the inhibition in series [4] and in series [5] were 71% and 85%, respectively.
`O=C(Cc1ccccc1)NCc1ccc2cc(C(=O)NO)sc2c1` displayed an IC50 in series [3] of 1200 nM. The inhibition in series [4] came to 60%; in series [5], 88%.
As to `CN(C)c1ccc(CC(=O)Nc2ccc3cc(C(=O)NO)sc3c2)cc1`, the IC50 in series [3] worked out at 500 nM. The inhibition in series [4] came out at 57%; in series [5] it was 82%.
Consider `O=C(NO)c1cc2cc(NCCc3ccccc3)ccc2s1`, for which the solubility in series [2] came out at 4 µg/mL (≈ 12.8 µM). The inhibition turned out to be 28% in series [4] and 61% in series [5].
The like results for `O=C(NO)c1cc2ccc(NCCc3ccccc3)cc2s1` were, in that order, 4 µg/mL (≈ 12.8 µM), 32% and 73%.
Regarding `O=C(NO)c1cc2cc(NCc3ccccc3)ccc2s1`, the solubility in series [2] amounted to 4 µg/mL (≈ 13.4 µM). In addition, the inhibition was 28% in series [4] and 68% in series [5].
Take `O=C(NO)c1cc2ccc(CSc3ccc(F)cc3)cc2s1`: the inhibition was less than 20% in series [4] and 24% in series [5].
As for `O=C(NO)c1cc2cccc(C(F)(F)F)c2s1`, the IC50 in series [1] stood at 9190 nM.
With `O=C(NO)c1cc2ccc(CN3CCc4ccccc4C3)cc2s1`, the midpoint of inhibition in series [3], the IC50, lay at 1300 nM. Further, the inhibition in series [4] came to 53%; in series [5] it was 83%.
As for `Cc1ccc2cc(C(=O)NO)sc2c1F`, in series [1], the IC50 came out at 458 nM.
The same measure, in the same setting: under `O=C(NO)c1csc2ccccc12` stands 76130 nM; under `O=C(NO)c1cc2ccccc2s1`, 2170 nM.
Regarding `COc1cccc(CC(=O)Nc2ccc3cc(C(=O)NO)sc3c2)c1`, in series [3], the IC50 was 600 nM. In addition, the inhibition in series [4] is 65%; in series [5], 83%.
Regarding `O=C(NO)c1cc2ccc(COc3ccc(F)cc3)cc2s1`, the inhibition in series [4] is less than 20%; in series [5] it was 31%.
In series [2], `CN(C(=O)CCc1ccccc1)c1ccc2sc(C(=O)NO)cc2c1` registered a solubility of 4 µg/mL (≈ 11.3 µM). Also, the inhibition was 27% in series [4] and 67% in series [5].
`O=C(Cc1cccnc1)Nc1ccc2sc(C(=O)NO)cc2c1` returned a solubility in series [2] of 4 µg/mL (≈ 12.2 µM). In series [3], half-maximal inhibition (IC50) was put at 17000 nM. The same molecule registered an inhibition in series [4] of 49%.
`N[C@@H](Cc1ccccc1)C(=O)Nc1ccc2cc(C(=O)NO)sc2c1` showed an IC50 in series [3] of 5000 nM. Moreover, the inhibition in series [4] came to 54%; in series [5], 81%.
As for `O=C(NCc1ccc2cc(C(=O)NO)sc2c1)c1ccco1`, the IC50 in series [3] came to 70 nM. The inhibition in series [4] was found to be 89%; in series [5], 92%.
`O=C(CCc1ccccc1)Nc1ccc2cc(C(=O)NO)sc2c1` returned a solubility in series [2] of 4 µg/mL (≈ 11.8 µM). Also, inhibition in series [3] was half-maximal at 2600 nM (IC50). The inhibition in series [4] was 42%; in series [5], 76%.
`O=C(Cc1ccc2c(c1)OCO2)Nc1ccc2cc(C(=O)NO)sc2c1`: the results for the inhibition in series [4] and in series [5] were 55% and 78%, respectively.
In series [2], `O=C(Cc1ccccc1)Nc1ccc2sc(C(=O)NO)cc2c1` returned a solubility of 4 µg/mL (≈ 12.3 µM). This molecule also returned an IC50 in series [3] of 1300 nM. Further, the inhibition in series [4] was 48%; in series [5] it was 82%.
In the case of `CN(C)CCCC(=O)Nc1ccc2cc(C(=O)NO)sc2c1`, the concentration in solution in series [2] (solubility) came to 1310 µg/mL (≈ 4080 µM). The IC50 in series [3] came to 2400 nM. Besides, the inhibition in series [4] stood at 50%; in series [5] it was 79%.
With `N[C@H](CCc1ccccc1)C(=O)Nc1ccc2cc(C(=O)NO)sc2c1`, in series [3], the IC50 turned out to be 320 nM. The inhibition in series [4] came out at 44%; in series [5], 78%.
Turning to `CN(C(=O)CCc1ccccc1)c1ccc2cc(C(=O)NO)sc2c1`, the solubility in series [2] is 4 µg/mL (≈ 11.3 µM). Also, the inhibition is 21% in series [4] and 63% in series [5].
Turning to `O=C(NCc1ccc2cc(C(=O)NO)sc2c1)c1cccnc1`, in series [3], the IC50 came out at 730 nM. Besides, the inhibition worked out at 72% in series [4] and 84% in series [5].
`O=C(Cc1ncc[nH]1)Nc1ccc2cc(C(=O)NO)sc2c1`: the inhibition stood at 24% in series [4] and 78% in series [5].
Regarding `N[C@@H](CCc1ccccc1)C(=O)Nc1ccc2cc(C(=O)NO)sc2c1`, it took 3400 nM to reach half-maximal inhibition in series [3] (IC50). Further, the inhibition came to 71% in series [4] and 85% in series [5].
Consider `O=C(NO)c1cc2c(Cl)cccc2s1`, for which the IC50 in series [1] stood at 11630 nM.
In the case of `O=C(NO)c1cc2ccc(CN(CCO)C(=O)Nc3ccccc3)cc2s1`, in series [3], the IC50 came out at 1400 nM. Besides, the inhibition in series [4] is 77%; in series [5] it was 91%.
The like results for `N[C@H](Cc1ccccc1)C(=O)Nc1ccc2cc(C(=O)NO)sc2c1` were, in that order, 340 nM, 41% and 77%.
For `COc1ccc(CC(=O)Nc2ccc3cc(C(=O)NO)sc3c2)cc1`, 490 nM corresponded to half-maximal inhibition in series [3] (IC50). For the same molecule, the inhibition in series [4] was 75%; in series [5] it was 84%.
Regarding `COc1cc2cc(C(=O)NO)sc2cc1C`, the IC50 in series [1] was 1350 nM.
Regarding `N#Cc1cc2ccc(NC(=O)[C@H](N)c3ccccc3)cc2s1`, the inhibition in series [4] and in series [5] was less than 20% throughout.
`O=C(NO)c1cc2ccc(CN(CCO)c3ccccc3)cc2s1` returned an IC50 in series [3] of 1700 nM. In addition, the inhibition in series [4] is 53%; in series [5], 76%.
For the molecule `O=C(NCc1ccc2cc(C(=O)NO)sc2c1)c1ccccc1`, inhibition in series [3] was half-maximal at 250 nM (IC50). Moreover, the inhibition in series [4] is 93%; in series [5] it was 87%.
For the molecule `Cc1ccc2cc(C(=O)NO)sc2c1`, in series [1], the IC50 was 1760 nM.
As for `O=C(NO)c1cc2ccc(CN(CCO)Cc3ccccc3)cc2s1`, half-maximal inhibition in series [3] (IC50) was put at 830 nM. Also, the inhibition in series [4] is 52%; in series [5], 80%.
Consider `COc1ccccc1CC(=O)Nc1ccc2cc(C(=O)NO)sc2c1`, for which, in series [3], the IC50 turned out to be 550 nM. Moreover, the inhibition worked out at 54% in series [4] and 81% in series [5].
For the molecule `O=C(Cc1ccsc1)Nc1ccc2cc(C(=O)NO)sc2c1`, the IC50 in series [3] stood at 110 nM. Further, the inhibition turned out to be 73% in series [4] and 87% in series [5].
Consider `N[C@H](C(=O)Nc1ccc2cc(C(=O)NO)sc2c1)c1ccccc1`, for which, in series [3], the IC50 came to 770 nM. The values for the inhibition in series [4] and in series [5] were 69% and 85%, respectively.
In turn, `O=C(Cc1ccncc1)Nc1ccc2cc(C(=O)NO)sc2c1` returned a solubility in series [2] of 4 µg/mL (≈ 12.2 µM). The same molecule yielded an IC50 in series [3] of 1800 nM. In addition, the inhibition amounted to 66% in series [4] and 84% in series [5].
As to `O=C(NO)c1cc2sccc2s1`, in series [1], the IC50 is 557 nM.
